Compound activity from PubChem.
In the library only some 3% were active in any assay of this set; here they are far more common.
MITF TRPM1 HTS: activators of MITF-driven TRPM1 promoter reporter, primary screen, cell-based, SK-MEL-5, luciferase, single point | SK-MEL-5 TRPM1-promoter luciferase, 24 h; % of positive control, neutral wells = 0 | activation, % at 12.5 µM | 300,000 compounds, 0.75% hits | AID 588334, 2011;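 active means mean activation of at least 80% with every replicate also reaching 80%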;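 further: 0% = neutral control wells and 100% = parthenolide positive control wells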
Wnt bcat act: Wnt/beta-catenin pathway activators, primary screen, cell-based, plate reader, single point. Wnt/beta-catenin reporter cell assay, activator. AID 743398, 2014. activation, % at 9.35 µM. 300,000 compounds, 1.2% hits; in the data active means activation above about 30%, passing the limit was not always enough;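 further: 0% = neutral control wells and 100% = positive control wells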
CASP6 VEID inh: human caspase-6 inhibitors, primary screen, biochemical, VEID-R110 fluorescence, single point, set 2 | inhibition, % at 12.5 µM | P55212 | purified caspase-6, Z-VEID-R110 cleavage fluorescence | 350,000 compounds, 0.53% hits;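 active means mean inhibition across replicates at least about 35%, with every replicate also reaching that limit, limit read from the data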;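 further: 0% = median of neutral control wells and 100% = no fluorescence left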
NSD2 inh: NSD2 histone methyltransferase inhibitors, primary screen, biochemical, AlphaScreen, single concentration, set 2. NSD2 peptide methylation, 120 min. inhibition, % at 12.5 µM. 310,000 compounds, 0.54% hits. Histone-lysine N-methyltransferase NSD2 (Homo sapiens), O96028; in the data active means inhibition above about 50%
Xi reactivation: activators of inactive X chromosome reactivation, primary screen, imaging, XiGFP fibroblasts, GFP high-content imaging, set 2; XiGFP mouse fibroblasts, % GFP-positive cells imaging, 3 d; cells co-treated with 5-aza-dC sensitizer; scaled so ellipticine positive control = 100%; 360,000 compounds, 0.055% hits; activation, % at 7.58 µM;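 active means mean normalized replicate activation at least 10% and every replicate at or above 10%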;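 further: 0% = median of on-plate neutral control wells and 100% = ellipticine 6 µM median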
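material = 68-5-11 XiGFP fibroblast line | medium = DMEM plus 5-aza-dC sensitizer | schedule = 3 days compound exposure | benchmarks = positive control ellipticine, 6 µM final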
esBAF inh: Bmi1 luciferase reporter increase in mESCs, primary screen, esBAF inhibitor project, mouse ES cells, Bmi1 luciferase knock-in, single point. 24 h; 100% = twice the neutral-well signal. reporter increase, % at 12.5 µM. 350,000 compounds, 2% hits; in the data active means activation above about 40%;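 further: 0% = median of the plate's neutral control wells and 100% = double that signal; a rise in the Bmi1 reporter signal indicates esBAF inhibition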
Starred values were filed as active, the others as inactive; . = not tested or not shown; ! = a repeat was not active.

SMILES	MITF TRPM1 HTS	Wnt bcat act	CASP6 VEID inh	NSD2 inh	Xi reactivation	esBAF inh
Fc1ccc(CN2CC3NC(C2)C3c2ccc(Br)cc2)cc1 (centres undefined)	.	.	.	.	0.2	.
N#Cc1cc2c(nc1SCC(=O)Nc1ccc(Cl)cc1)C1CCN2CC1	6.3	10.1	3.1	-0.6	.	46.5*
O=C1NC(=S)N(c2ccccc2)C(=O)/C1=C/c1ccco1	.	-1.5	95.4*	.	0.0	-8.7
Cc1nc2c(c(C)nn2-c2ccccc2)c(C)c1CCC(=O)N1CCC2(CC1)OCCO2	5.5	.	.	.	.	54.7*
COc1ccc(-c2cc(=NCCC(=O)O)c3cc(C)ccc3o2)cc1	112.5*	13.5	7.5	-2.6	0.0	68.9*
COC(=O)[C@@H]1[C@@H](CO)[C@@H]2Cn3c(ccc(-c4ccncc4)c3=O)[C@H]1N2S(=O)(=O)c1ccccc1C	.	.	0.2	.	0.1	1.2
NC(=O)C1CCN(/C=C2\C(=O)NC(=O)N(Cc3ccco3)C2=O)CC1	9.3	2.8	9.0	.	0.1	-3.9
COc1ccccc1N1C(=O)NC(=O)/C(=C/c2ccc([N+](=O)[O-])s2)C1=O	.	0.0	28.2	27.5	0.3	.
COc1ccccc1/C=C1\C(=O)NC(=S)N(c2ccccc2)C1=O	-2.8	-2.8	.	4.7	-0.1	-1.0
CN1C(=O)C(=Cc2ccccc2OCc2ccccc2Cl)C(=O)N(C)C1=O	9.1	4.7	.	2.9	0.0	.
CC(C)OCCCNC(=O)c1c(N)n(CC2CCCO2)c2nc3ccccc3nc12 (centres undefined)	-1.5	-2.5	55.2*	98.5*	.	.
O=C(NC1CCCCC1)Oc1cc2oc(=O)sc2cc1Cl	-35.2	11.4	13.9	67.1*	-0.2	.
COC(=O)[C@@H]1[C@@H](CO)[C@@H]2Cn3c(ccc(/C=C/c4ccccc4)c3=O)[C@H]1N2CC1CCCC1	.	.	-2.9	.	0.2	6.2
CC[n+]1c(-c2ccccc2)c2cc(N)ccc2c2ccc(N)cc21	-64.2	-3.9	99.0*	177.6*	1.7	.
Cc1cc(C(=O)Nc2ccc3c(c2)OCCO3)nn1C(C)(C)C	.	55.7*	1.1	-1.0	0.1	33.9
Nc1c(Br)cc2c3c(cccc13)-c1ccccc1-2	.	-0.9	15.2	14.7	27.4*	.
C=CCn1c(O)c(C(C)=NCc2ccco2)c(=O)[nH]c1=O	4.2	-0.9	.	1.2	.	-7.2
CC(C)Oc1ccc(CC2(CCc3ccncc3)C(=O)NC(=O)NC2=O)cc1	.	-3.6	-1.0	20.9	0.0	-5.7
COc1ccc(-n2c(-c3ccc(C)cc3)nc3ccccc3c2=O)cc1	.	-0.4	-2.7	-1.1	0.1	.
COc1cc2c(cc1OC)-c1c3c(cc4c1[C@@H](C2)N(C)CC4)OCO3	5.5	2.0	48.0*	.	0.0	0.5
Cc1cc(C(=O)Nc2ccccc2)nn1C(C)(C)C	.	36.6*	-0.4	1.1	0.0	.
O=C1NC(=O)N(c2ccc3c(c2)OCO3)C(=O)/C1=C\c1ccc(-c2ccccc2C(=O)O)o1	0.3	-1.5	43.0*	37.1	-0.1	.
Cc1ccc2nc(N3CCC(C(=O)N4CCC5(CC4)OCCO5)CC3)sc2c1	9.3	.	.	-4.4	.	33.6
CN1C(=O)NC(=O)C(N=Nc2ccc(Cl)cc2)C1=O (centres undefined)	10.6	17.6	46.5*	3.6	0.0	41.5*
COC(=O)C1=C(c2ccc(Cl)c(C(F)(F)F)c2)C[C@@H]2CC[C@H]1N2C(=O)NCc1ccc2c(c1)OCO2	-0.4	57.4*	1.0	.	-0.6	11.0
SMILES	MITF TRPM1 HTS	Wnt bcat act	CASP6 VEID inh	NSD2 inh	Xi reactivation	esBAF inh
COc1ccc(/C=C2/C(=O)N(Cc3ccco3)C(=O)N(C(C)C)C2=O)cc1	2.6	0.4	78.2*	.	0.0	.
COC(=O)[C@H]1[C@H](CO)[C@H]2Cn3c(ccc(-c4ccccc4)c3=O)[C@@H]1N2CC1CCOCC1	.	.	-2.7	.	0.5	-4.1
Cc1ccc2c(c1N)C(=O)c1ccccc1C2=O	94.6*	44.3*	4.9	.	.	55.1*
CN1CCC2(CC1)C(C#N)=C(N)NC(S)=C2C#N	-7.2	4.7	47.3*!	45.5	0.0	.
N#CC1C(C#N)C2CCC1C1C2N1c1ccccc1 (centres undefined)	-6.8	47.1*	-0.4	-0.4	0.2	-4.2
Cc1ccc(OC(=O)N(C)C[C@H]2OCc3ccccc3-c3c(n(C)c4ccccc34)C(=O)N([C@H](C)CO)C[C@@H]2C)cc1	.	.	-1.2	.	0.7	.
CC[C@@H]1c2ccccc2[C@@H]2CC[C@H]1N2c1ccccc1	.	-3.6	0.6	.	-0.1	.
c1ccc(-c2ccc3c(c2)CNCc2cnnn2-3)cc1	.	-0.7	-1.7	.	.	13.5
c1cc2c(cc1-c1ccc3c(c1)OCO3)CNCc1cnnn1-2	.	-1.3	-0.7	.	.	50.6*
CCCCn1c(O)c(C(C)=NCc2ccco2)c(=O)[nH]c1=O	.	45.1*	14.0	-3.0	0.0	-7.3
CC1(C)CN=C(NCc2ccccc2)S1	.	2.4	-2.2	-0.2	0.0	-1.4
CN(C)c1ccc(/C=C2/C(=O)NC(=O)N(Cc3ccco3)C2=O)cc1	5.9	1.3	81.0*	34.0	-0.1	6.5
COC(=O)[C@@H]1[C@@H](CO)[C@@H]2Cn3c(ccc(C4=CCCC4)c3=O)[C@H]1N2S(=O)(=O)c1cn(C)cn1	.	.	-1.8	.	0.0	0.0
CCCCCCCSc1cc(OC)c(CCNC)cc1OC	-101.5	.	.	68.6*	.	-6.1
N#Cc1cc2c(nc1SCC(=O)Nc1cc(Cl)ccc1Cl)C1CCN2CC1	-5.1	21.7	.	-4.2	.	57.6*
COc1cccc(N2C(=O)/C(=C/c3ccc(C)o3)C(=O)NC2=S)c1	-26.9	-1.0	39.7*	19.2	0.2	2.4
CC(C)NC(=O)N1CC2C(c3ccccc3)C(C1)N2C (centres undefined)	.	.	.	.	0.2	.
COc1ccc(-c2ccc([C@@H]3[C@@H](CO)N4CCCCN(C(=O)Cc5ccccc5)C[C@H]34)cc2)cc1	.	.	.	.	0.0	.
Fc1cccc(-c2ccc3c(c2)CNCc2cnnn2-3)c1	.	0.7	-5.7	.	.	42.7*
CC=Cc1ccc2n(c1=O)C[C@H]1[C@H](CO)[C@@H](C(=O)OC)[C@@H]2N1CC1CC1 (mixture of isomers)	.	.	2.4	.	0.0	0.4
NCC(=O)c1ccccc1	53.6	15.2	.	.	0.0	67.2*
COC(=O)[C@@H]1[C@@H](CO)[C@@H]2Cn3c(ccc(C4=CCCC4)c3=O)[C@H]1N2Cc1ccccn1	.	.	-1.4	.	0.3	-3.6
Cc1noc(C)c1CSCC(=O)Nc1ccc(C#N)c(Cl)c1	5.7	-2.0	1.2	-1.9	-0.1	-1.0
COc1ccc(CC2(CCc3ccncc3)C(=O)NC(=O)NC2=O)cc1OC	-0.1	36.6*	-0.2	-0.9	0.2	-2.9
